From ChEMBL document CHEMBL4699415, “Synthesis and anti-HBV activity of carbocyclic nucleoside hybrids with salient features of entecavir and aristeromycin” (RSC Med Chem, 2020)

Key:
Hepatitis B virus = assay: Antiviral activity against Hepatitis B virus infected in human HepG2.2.15.7 assessed as reduction in HBV DNA level incubated for 9 days media replaced every 3 days once with test compound by RT-PCR analysis; type: functional, organism-based
How it was run: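 HepG2.2.15.7 cells, 1 × 10^4 per well, settled 24 h before exposure to a range of concentrations; drug-containing medium renewed every three days. At day nine, supernatant HBV DNA quantified by real-time PCR. IC50 is the concentration giving 50% inhibition of supernatant HBV DNA.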

[1] = Cytotoxicity against human HepG2.2.15.7 cells assessed as reduction in cell viability; type: cell-based
How it was run: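 HepG2.2.15.7 cells, 1 × 10^4 per well, seeded 24 h, then kept nine days with graded concentrations, medium with drug renewed every three days. Viability read by tetrazolium dye method. CC50 is the concentration reducing viable cells by 50%.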

| SMILES | IC50 (Hepatitis B virus) | CC50 [1] |
| --- | --- | --- |
| C=C1[C@@H](n2ccc3c(N)ncnc32)[C@H](O)[C@H](O)[C@@]1(C)CO | > 100 µM | > 100 µM |
| C=Cc1cn([C@@H]2C(=C)[C@](C)(CO)[C@@H](O)[C@H]2O)c2ncnc(N)c12 | > 100 µM | > 100 µM |
| C=C1[C@@H](n2cc(Br)c3c(N)ncnc32)[C@H](O)[C@H](O)[C@@]1(C)CO | 8.3 µM | > 100 µM |
| C=C1[C@@H](n2cc(F)c3c(N)ncnc32)[C@H](O)[C@H](O)[C@@]1(C)CO | > 100 µM | > 100 µM |
| C#Cc1cn([C@@H]2C(=C)[C@](C)(CO)[C@@H](O)[C@H]2O)c2ncnc(N)c12 | 6.3 µM | > 100 µM |
| C=C1[C@@H](n2cc(Cl)c3c(N)ncnc32)[C@H](O)[C@H](O)[C@@]1(C)CO | 22.9 µM | > 100 µM |
| C=C1[C@@H](n2cc(I)c3c(N)ncnc32)[C@H](O)[C@H](O)[C@@]1(C)CO | 3.4 µM | 87.5 µM |
| Nc1ncnc2c1ncn2[C@@H]1C[C@H](CO)[C@@H](O)[C@H]1O [ARISTEROMYCIN] | > 3 µM | > 3 µM |
| C=C1[C@H](CO)[C@@H](O)C[C@@H]1n1cnc2c(=O)[nH]c(N)nc21 [ENTECAVIR] | 0.00018 µM | > 0.1 µM |
